Assay results reported in PubChem BioAssay.
The source made the active and inactive calls.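 The calls were made as follows, unless noted: active = viability at or under a set limit in both replicates, limit being median viability minus 3 SD (cut at about 48% in these data, passing the limit was not always enough); inconclusive = at or under the limit in just one replicate; inactive = at or above the limit in both replicates.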

Key:
[1] = reducers of endogenous Her2 protein level, primary screen, SKBR3 breast tumor cells, AlphaScreen, ATP viability (AID 461;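 active = Her2 level under about 52% in both replicate screens, with viability over 70% of control, limit read from the data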;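 as to Her2 level: lower value means less Her2 protein in the cells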;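 as to viability: percent of carrier control wells set as 100% viability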); details: 18-24 h, measured here: SKBR3 viability, ATP luminescence, at 10 µM
[2] = target: Receptor tyrosine-protein kinase erbB-2 (Homo sapiens) (UniProt P04626); assay: as above; details: 18-24 h, at 10 µM, stronger effect = lower value
[3] = SK-BR-3 cell growth inhibitors, pilot screen, 24 h, human (AID 572;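 active = viability at or below 10% of carrier control in both of two separate runs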;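 also: compound exposure lasted between 18 and 24 h rather than exactly 24 h; 100% = carrier-treated control wells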); details: SK-BR-3 viability, CellTiter-Glo luminescence, at 10 µM, stronger effect = lower value
[4] = HUVEC growth inhibition – cell-based, human, primary screen (AID 575;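 active = viability at or below 30% in both replicate assays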;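 also: 100% = median of untreated cell wells with 0.1% DMSO on each plate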); details: HUVEC proliferation, CellTiter-Glo luminescence, 72 h; at 10 µM; stronger effect = lower value
Method in brief: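 Test system: primary human umbilical vein endothelial cells; medium: endothelial basal medium with 2% FBS plus growth supplements; dosing: 10 µM compound only; times: 72 h treatment at 37 °C; signal: CTG luminescence; read-out: % viability relative to median vehicle-well signal on each plate; control set: vehicle and MePR control wells; plate: 384-well, collagen-coated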

[5] = growth inhibitors of H69AR lung tumor, primary screen, human, duplicate replicates (AID 580); details: H69AR lung tumor cells viability, ATP luminescence, 72 h; at 10 µM; stronger effect = lower value;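 also: 100% = mean luminescence of untreated wells and 0% = no signal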
[6] = reversal of MRP1-mediated doxorubicin resistance, pilot screen, H69AR cells, doxorubicin co-treatment (AID 601;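 active = viability loss from added drug above about 55%, and viability with drug at most 40%, in both replicates, limit read from the data, passing the limit was not always enough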); details: CellTiter-Glo, 72 h, at 10 µM; for differential viability (reversal): stronger effect = higher value
[7] = 384-well plate pilot, post-Golgi transport modulator project, inhibition of yeast transport mutant growth (AID 636; in the data active = inhibition above about 31%); details: absorbance 615 nm, about 18 h, stronger effect = higher value
[8] = growth suppression of yeast trafficking mutant, preliminary HTS, modulators of trafficking downstream of Golgi apparatus project, 1536-format plate, OD 615 nm (AID 637; in the data active = inhibition above about 30%); details: yeast transport mutant growth, absorbance 615 nm, 18 h; stronger effect = higher value
[9] = H69AR cells + 2 uM doxorubicin, measured here: viability with 2 uM doxorubicin, stronger effect = lower value
[10] = H69AR cells, compound alone cytotoxicity

Sequence of Receptor tyrosine-protein kinase erbB-2 (Homo sapiens) (P04626 whole entry, looked up): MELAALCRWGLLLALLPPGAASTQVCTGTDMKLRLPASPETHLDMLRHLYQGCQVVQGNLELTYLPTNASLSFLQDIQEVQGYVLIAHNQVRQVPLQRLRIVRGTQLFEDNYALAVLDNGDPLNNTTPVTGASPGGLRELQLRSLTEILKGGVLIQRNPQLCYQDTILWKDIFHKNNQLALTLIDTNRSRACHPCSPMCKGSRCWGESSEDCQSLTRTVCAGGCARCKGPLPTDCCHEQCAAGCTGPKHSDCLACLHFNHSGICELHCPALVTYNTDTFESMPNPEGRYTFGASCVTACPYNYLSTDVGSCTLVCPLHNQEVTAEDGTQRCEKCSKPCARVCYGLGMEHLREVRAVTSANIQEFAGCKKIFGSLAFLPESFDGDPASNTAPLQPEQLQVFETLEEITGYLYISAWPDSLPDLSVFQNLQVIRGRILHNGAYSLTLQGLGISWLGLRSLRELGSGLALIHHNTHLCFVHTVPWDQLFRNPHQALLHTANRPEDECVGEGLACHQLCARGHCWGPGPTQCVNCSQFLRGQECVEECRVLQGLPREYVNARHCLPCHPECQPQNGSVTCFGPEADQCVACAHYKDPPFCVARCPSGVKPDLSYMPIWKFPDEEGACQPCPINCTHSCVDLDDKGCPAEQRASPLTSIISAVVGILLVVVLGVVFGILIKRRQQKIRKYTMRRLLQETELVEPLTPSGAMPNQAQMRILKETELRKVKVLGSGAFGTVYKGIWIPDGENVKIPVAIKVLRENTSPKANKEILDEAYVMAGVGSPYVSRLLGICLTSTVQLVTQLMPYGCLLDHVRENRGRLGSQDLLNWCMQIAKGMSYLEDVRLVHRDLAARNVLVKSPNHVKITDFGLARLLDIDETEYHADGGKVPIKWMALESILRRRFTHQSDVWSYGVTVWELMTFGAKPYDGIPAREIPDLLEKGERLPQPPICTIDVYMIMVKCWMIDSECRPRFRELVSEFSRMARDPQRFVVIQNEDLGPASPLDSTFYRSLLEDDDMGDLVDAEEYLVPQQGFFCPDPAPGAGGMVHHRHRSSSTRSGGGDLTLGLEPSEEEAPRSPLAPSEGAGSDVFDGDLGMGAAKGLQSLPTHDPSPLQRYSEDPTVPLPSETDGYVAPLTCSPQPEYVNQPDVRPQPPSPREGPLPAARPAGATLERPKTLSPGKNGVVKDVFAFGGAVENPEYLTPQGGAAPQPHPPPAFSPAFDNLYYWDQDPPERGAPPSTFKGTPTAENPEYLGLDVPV

| SMILES | viability [1] [%] | Her2 level [2] | viability [3] | viability [4] | viability [5] | differential viability (reversal) ([6]; H69AR cells + 2 uM doxorubicin) | viability [6, 9] [%] | viability [6, 10] [%] | inhibition [7] | inhibition [8] |
| --- | --- | --- | --- | --- | --- | --- | --- | --- | --- | --- |
| CN(C)S(=O)(=O)N1CCN(c2cccc(Cl)c2)CC1 | 112 | 101% (inactive) | 112% (inactive) | 92% (inactive) | 91% (inactive) | -15% (inactive) | 106 | 91 | 0% (inactive) | 27% (inactive) |
| CCOC(=O)c1ccc(COC(=O)CCc2nc3ccccc3[nH]c2=O)o1 | 92 | 96.5% (inactive) | 92% (inactive) | 100% (inactive) | 92.1% (inactive) | -4.18% (inactive) | 96.2 | 92.1 | -1.32% (inactive) | 5.08% (inactive) |
| O=C(NCc1ccc2c(c1)OCO2)C1CCCN(S(=O)(=O)c2cccnc2)C1 (stereo not given) | 95.5 | 102% (inactive) | 95.5% (inactive) | 101% (inactive) | 92.4% (inactive) | 7.61% (inactive) | 84.8 | 92.4 | 0.38% (inactive) | -6.5% (inactive) |
| CSc1ccc(Cn2nnc(C(=O)NCc3ccccc3)c2N)cc1 | 96.5 | 91.5% (inactive) | 96.5% (inactive) | 76.4% (inactive) | 103% (inactive) | 0.465% (inactive) | 103 | 103 | -1.87% (inactive) | 0.16% (inactive) |
| CCN(CCCNC(=O)C1CCN(S(=O)(=O)c2cccc3nonc23)CC1)Cc1ccccc1 | 89 | 90% (inactive) | 89% (inactive) | 103% (inactive) | 92.9% (inactive) | 11.1% (inactive) | 81.8 | 92.9 | -5.39% (inactive) | 2.5% (inactive) |
| CCOC(=O)C1CCCN(CCCc2ccccc2)C1 (stereo not given) | 104 | 91% (inactive) | 104% (inactive) | 105% (inactive) | 90.8% (inactive) | 3.21% (inactive) | 87.6 | 90.8 | -5.47% (inactive) | -1.9% (inactive) |
| Cc1cc(C(=O)CSCc2nnc3n(CCC(C)C)c(=O)c4ccccc4n23)c(C)n1C | 99.5 | 84% (inactive) | 99.5% (inactive) | 84.2% (inactive) | 67.3% (inactive) | 0.59% (inactive) | 66.8 | 67.3 | -1.84% (inactive) | -0.73% (inactive) |
| CC(=O)N1CCN(c2ccc(N=Cc3c(O)n(Cc4ccccc4)c(=O)[nH]c3=O)cc2)CC1 | 89 | 87.5% (inactive) | 89% (inactive) | 83.5% (inactive) | 94.6% (inactive) | -3.64% (inactive) | 98.2 | 94.6 | -0.91% (inactive) | 0.95% (inactive) |
| O=C(O)CCc1ccc(-c2ccc(F)cc2)n1CC(=O)O | 94.5 | 87% (inactive) | 94.5% (inactive) | 106% (inactive) | 98% (inactive) | 10.8% (inactive) | 87.2 | 98 | -7.12% (inactive) | -1.43% (inactive) |
| Cn1nnnc1SCc1cn2cccnc2n1 | 112 | 90.5% (inactive) | 112% (inactive) | 101% (inactive) | 89.3% (inactive) | -0.09% (inactive) | 89.4 | 89.3 | -5.33% (inactive) | -3.33% (inactive) |
| COCCN1CCN(c2c(C)c(C)nc3cc(-c4cccc(OC)c4)nn23)CC1 | 100 | 83.5% (inactive) | 100% (inactive) | 91.1% (inactive) | 95.4% (inactive) | 12.7% (inactive) | 82.7 | 95.4 | -5.45% (inactive) | -1.43% (inactive) |
| Cn1c(SCc2nc3ccccc3c(=O)[nH]2)nnc1-c1ccco1 | 99.5 | 81% (inactive) | 99.5% (inactive) | 97.5% (inactive) | 96% (inactive) | 5.6% (inactive) | 90.4 | 96 | -7.84% (inactive) | 6.89% (inactive) |
| CC(C)=CCCC(C)N(C=O)C(C)CCC=C(C)C (stereo not given) | 84.5 | 94% (inactive) | 84.5% (inactive) | 76.3% (inactive) | 87.8% (inactive) | 7.05% (inactive) | 80.7 | 87.8 | -0.68% (inactive) | -2.7% (inactive) |
| CCc1nc2scc(-c3ccccc3)c2c(=O)n1N | 136 | 119% (inactive) | 136% (inactive) | 84% (inactive) | 88.4% (inactive) | -8.11% (inactive) | 96.5 | 88.4 | -1.33% (inactive) | -3.97% (inactive) |
| CCNS(=O)(=O)c1ccc(S(=O)(=O)N(Cc2ccccn2)C2CCCCC2)cc1 | 102 | 87% (inactive) | 102% (inactive) | 109% (inactive) | 88.9% (inactive) | 13.6% (inactive) | 75.3 | 88.9 | -8.92% (inactive) | -5.17% (inactive) |
| COc1ccc(C)cc1NC(=O)c1nc2nc(C)cc(C)n2n1 | 86 | 76% (inactive) | 86% (inactive) | 73% (inactive) | 85.1% (inactive) | -1.54% (inactive) | 86.6 | 85.1 | -6.13% (inactive) | -1.11% (inactive) |

| SMILES | viability [1] [%] | Her2 level [2] | viability [3] | viability [4] | viability [5] | differential viability (reversal) ([6]; H69AR cells + 2 uM doxorubicin) | viability [6, 9] [%] | viability [6, 10] [%] | inhibition [7] | inhibition [8] |
| --- | --- | --- | --- | --- | --- | --- | --- | --- | --- | --- |
| O=C(c1ccco1)N1CCN(S(=O)(=O)c2ccc(C3CCCCC3)cc2)CC1 | 96 | 97.5% (inactive) | 96% (inactive) | 99.9% (inactive) | 85.6% (inactive) | 0.505% (inactive) | 85.1 | 85.6 | -4.53% (inactive) | 2.42% (inactive) |
| CCOc1ccc(C2/C(=C(/O)c3ccc(OC)cc3)C(=O)C(=O)N2c2cc(C)on2)cc1OC (stereo not given) | 85 | 144% (inactive) | 85% (inactive) | 82.3% (inactive) | 89.4% (inactive) | -10.3% (inactive) | 99.7 | 89.4 | 1.45% (inactive) | 10.7% (inactive) |
| O=C(CN1C(=O)CC(c2ccco2)Sc2ccccc21)Nc1ccccc1F (stereo not given) | 82.5 | 82% (inactive) | 82.5% (inactive) | 72.2% (inactive) | 84.3% (inactive) | 3.75% (inactive) | 80.6 | 84.3 | 0% (inactive) | -0.83% (inactive) |
| Cc1noc(C)c1S(=O)(=O)Nc1c(C)n(C)n(-c2ccccc2)c1=O | 108 | 99% (inactive) | 108% (inactive) | 104% (inactive) | 98.4% (inactive) | 8.05% (inactive) | 90.3 | 98.4 | -5.13% (inactive) | -1.11% (inactive) |
| CCc1nc(C)c(C#N)c2cc(OC)c(OC)cc12 | 103 | 90% (inactive) | 103% (inactive) | 77.8% (inactive) | 82.4% (inactive) | 8.46% (inactive) | 74 | 82.4 | -0.91% (inactive) | 3.93% (inactive) |
| C=CCNC(=O)c1cccc(Br)c1 | 92 | 94% (inactive) | 92% (inactive) | 89.4% (inactive) | 92% (inactive) | -9.44% (inactive) | 101 | 92 | 9.59% (inactive) | 5.08% (inactive) |
| C/C=C/c1ccc(OCCn2cncn2)c(OC)c1 | 98.5 | 126% (inactive) | 98.5% (inactive) | 95.6% (inactive) | 89.8% (inactive) | 1.09% (inactive) | 88.7 | 89.8 | 0.14% (inactive) | 0.66% (inactive) |
| O=C(CCS(=O)(=O)c1cccc2nonc12)Nc1cccc2c1CCCC2 | 94.5 | 114% (inactive) | 94.5% (inactive) | 103% (inactive) | 95.5% (inactive) | 12% (inactive) | 83.5 | 95.5 | -6.44% (inactive) | -3.65% (inactive) |
| COc1ccccc1-n1nnnc1SCc1ccccc1 | 103 | 94% (inactive) | 103% (inactive) | 90.6% (inactive) | 97.1% (inactive) | 16.7% (inactive) | 80.3 | 97.1 | -4.27% (inactive) | 1.61% (inactive) |
| CC(C)Cn1c(-c2ccc(F)cc2)n[nH]c1=S | 114 | 98.5% (inactive) | 114% (inactive) | 80% (inactive) | 88.8% (inactive) | 8.11% (inactive) | 80.7 | 88.8 | -5% (inactive) | -1.33% (inactive) |
| COc1ccc(C2/C(=C(/O)c3cnn(-c4ccccc4)c3C)C(=O)C(=O)N2CCN(C)C)cc1OC (stereo not given) | 109 | 86% (inactive) | 109% (inactive) | 102% (inactive) | 101% (inactive) | 1.86% (inactive) | 98.7 | 101 | -1.62% (inactive) | -2.54% (inactive) |
| Cc1ccc2[nH]cc(C(=O)CN3CCC4(CC3)OCCO4)c2c1 | 106 | 90% (inactive) | 106% (inactive) | 104% (inactive) | 92.2% (inactive) | 1.75% (inactive) | 90.5 | 92.2 | -4.13% (inactive) | -1.48% (inactive) |
| Cn1c2ccccc2c2c(C(=O)NCCCN3CCCC3=O)cn(C3CCCCC3)c(=O)c21 | 86 | 88.5% (inactive) | 86% (inactive) | 95.9% (inactive) | 83.7% (inactive) | 3.06% (inactive) | 80.7 | 83.7 | -4.53% (inactive) | -0.49% (inactive) |
| FC(F)(F)c1cc(-c2ccccc2)nc(N2CCCCC2)n1 | 101 | 102% (inactive) | 101% (inactive) | 101% (inactive) | 98.1% (inactive) | -3% (inactive) | 101 | 98.1 | -4.53% (inactive) | 5.57% (inactive) |
| CCc1ccc(C=NC23CN4CN(CN(C4)C2)C3)s1 | 108 | 114% (inactive) | 108% (inactive) | 95.2% (inactive) | 105% (inactive) | 9.64% (inactive) | 95.2 | 105 | 1.17% (inactive) | -3.61% (inactive) |
